The values that follow come from ChEMBL document CHEMBL1121642, “Synthesis and antiherpetic activity of some 4-[(aryloxy)alkyl]pyrazoles” (1981).

In brackets after ≈: the same amount, converted by molar mass. Activity calls are given as the source filed them. The calls are words filed in the database; no cut-off is given here. Bounds are passed on as bounds.

Assay [1] relates to Human alphaherpesvirus 2. The experiment in a line: Tested in vitro for minimum inhibitory activity against Herpes simplex virus type -2 (HSV-2); Inactive. Format: functional, organism-based.
The species entered for assay [2] is Mus musculus. The experiment in a line: Effect on the survival rate of mice infected intravaginally with Herpes simplex virus type -2 (HSV-2) at 10% dosage twice in a day. In kind it is functional. A digest of the protocol:
(§1)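 Mice infected intravaginally with a tampon (dental pellet) saturated with HSV suspension. Aqueous drug solution given intravaginally b.i.d. on cotton tampons, starting 4 h postinfection. Each tampon stayed in 24 h, was re-moistened with 0.02 mL drug 6 h after insertion, and was replaced daily. Deaths were recorded daily to 14 days. Read-out: % survival and average survival time, with survivors scored >14 days.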

For assay [3], the species on record is Mus musculus. The experiment in a line: Effect on the survival rate of mice infected intravaginally with Herpes simplex virus type -2 (HSV-2) at 5% dosage twice in a day. Format: functional. A digest of the protocol:
as §1

The test system of assay [4] is Human alphaherpesvirus 2. Kind of assay: Tested in vitro for minimum inhibitory activity against Herpes simplex virus type -2 (HSV-2). In kind it is functional.

In the case of `CCc1nn(CC(F)(F)F)c(CC)c1CCCCCCOc1ccc(OC)cc1Cl`, the MIC entry in assay [1] is “inactive”.

In the case of `COc1ccc(OCCCCCCCc2c(C)nn(C)c2C)c(Cl)c1`, in assay [2], the Average survival was >10 days and the Survival came out at 30%. Besides, in assay [3], the Average survival is >7 days and the Survival is listed as 10%. This compound returned an MIC in assay [4] of 0.7 µg/mL (≈ 1.92 µM).

As to `CCc1n[nH]c(CC)c1CCCCCCOc1ccccc1`, the MIC result in assay [1] was “inactive”.

In the case of `CCn1nc(C)c(CCCCCCOc2ccc(OC)cc2Cl)c1C`, in assay [2], the Average survival is >9 days and the Survival came out at 30%. In addition, in assay [3], the Average survival was >10 days and the Survival was 30%. The compound further had an MIC in assay [4] of 0.7 µg/mL (≈ 1.92 µM).

With `CCc1nn(-c2ccccn2)c(CC)c1CCCCCCOc1ccc(OC)cc1Cl`, the MIC in assay [4] came to 6 µg/mL (≈ 13.6 µM).

In assay [4], `CCOC(=O)Cn1nc(CC)c(CCCCCCOc2ccc(OC)cc2Cl)c1CC` registered an MIC of 6 µg/mL (≈ 13.3 µM).

In assay [4], `CCc1n[nH]c(CC)c1CCCCCCCOc1ccc(OC)cc1Cl` displayed an MIC of 6 µg/mL (≈ 15.8 µM).

In assay [4], `CCc1nn(CCO)c(CC)c1CCCCCCOc1ccc(OC)cc1Cl` gave an MIC of 12 µg/mL (≈ 29.3 µM).
